Data published in ChEMBL document CHEMBL1123304 (J Med Chem, 1986).

Experiments:
[1] = species: Felis catus; assay: Compound was tested for potentiating the dopamine-induced hypotension in cats.; type: functional
[2] = Lethal effect was determined in mice; type: ADME, organism-based; settings: mouse, in vivo
In short: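 Male CFLP (Swiss) mice, 18–22 g, dosed sc. Vehicle was physiological saline, with Tween-80 added for some compounds in this determination; controls received the solvent. LD50 in mg/kg determined.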

[3] = species: Mus musculus; assay: Amphetamine induced motility in mice; type: functional
[4] = target: Sodium-dependent dopamine transporter (Rattus norvegicus) (UniProt P23977); assay: Inhibitory activity against inducing stereotypy in rats; type: functional
Sequence of Sodium-dependent dopamine transporter (Rattus norvegicus) (P23977 whole entry): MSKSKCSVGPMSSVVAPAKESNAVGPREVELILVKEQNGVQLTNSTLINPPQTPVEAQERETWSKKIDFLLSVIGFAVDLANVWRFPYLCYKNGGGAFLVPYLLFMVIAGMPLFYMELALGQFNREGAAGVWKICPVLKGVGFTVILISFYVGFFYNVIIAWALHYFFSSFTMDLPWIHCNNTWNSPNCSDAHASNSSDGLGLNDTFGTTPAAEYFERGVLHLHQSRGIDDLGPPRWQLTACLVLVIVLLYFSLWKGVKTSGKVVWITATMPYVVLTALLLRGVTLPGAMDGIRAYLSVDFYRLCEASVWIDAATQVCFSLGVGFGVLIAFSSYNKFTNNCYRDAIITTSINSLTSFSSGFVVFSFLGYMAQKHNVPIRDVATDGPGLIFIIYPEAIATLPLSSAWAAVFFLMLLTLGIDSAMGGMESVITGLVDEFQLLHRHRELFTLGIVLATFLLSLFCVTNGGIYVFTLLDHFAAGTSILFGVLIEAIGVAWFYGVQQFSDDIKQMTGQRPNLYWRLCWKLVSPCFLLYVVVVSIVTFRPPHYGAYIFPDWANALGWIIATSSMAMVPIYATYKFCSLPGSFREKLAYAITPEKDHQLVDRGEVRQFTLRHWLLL
In short: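 Male CFY (Sprague-Dawley) rats. Animals showing stereotypy were placed in an activity meter. Doses giving 5 times control motility were determined. Minimum effective dose, sc.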

[5] = species: Mus musculus; assay: Inhibitory activity against reserpine hypothermia in mice.; type: functional
In short: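 Mice (male CFLP, 18–22 g, 10/group) given reserpine 1 mg/kg ip 3 h before testing. Rectal temperature read with a thermistor probe. Compounds given sc 15 or 30 min before testing. Minimum effective dose.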

[6] = test system: Mus musculus; assay: Inhibitory activity against tetrabenazine catalepsy in mice (sc); type: functional
[7] = test system: Mus musculus; assay: Dose influencing (+/-) the spontaneous motility in mice, administered intraperitoneally (ip); type: functional
In short: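 CFLP male mice, 10/group. Spontaneous motility recorded in a circuit-closing apparatus, no amphetamine. Compounds given 15 or 30 min before testing. Vehicle controls. Minimum dose raising (+) or lowering (−) motility, ip.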

[8] = test system: Mus musculus; assay: Inhibition of tetrabenazine ptosis in mice (sc).; type: functional
[9] = species: Mus musculus; assay: Compound was evaluated for the inhibitory activity against tetrabenazine catalepsy in mice; type: functional
In short: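 Male CFLP (Swiss) mice, 18–22 g, 10/group. Tetrabenazine 25 mg/kg ip, 30 min before testing. Catalepsy scored on a vertical grid. Compounds given sc 15 or 30 min before testing. Controls received the vehicle. ED50 with range.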

[10] = target: Sodium-dependent dopamine transporter (Mus musculus) (UniProt Q61327); assay: Compound was evaluated for the inhibitory activity against Haloperidol catalepsy in mice; type: functional
Sequence of Sodium-dependent dopamine transporter (Mus musculus) (Q61327 whole entry): as the sequence (P23977 whole entry) above, with S21P, A57V, A194S, H600R, L619V counted along it
In short: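 Male CFLP (Swiss) mice, 18–22 g, 10/group. Haloperidol 5 mg/kg ip, 60 min. Catalepsy tested on a vertical grid. Compounds given sc 15 or 30 min before testing, in saline or the listed vehicles. Controls received the vehicle. ED50 with range.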

[11] = species: Mus musculus; assay: Compound was evaluated for the inhibitory activity against Tetrabenazine ptosis in mice; type: functional
In short: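 CFLP male mice, 18–22 g, 10/group. Tetrabenazine 35 mg/kg ip at −20 min. Ptosis rated by an observer blind to treatment. Compounds given sc 15 or 30 min beforehand. Controls received the vehicle. ED50 with range.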

[12] = species: Felis catus; assay: Compound was tested for potentiating the dopamine-induced hypotension in cats; type: functional
[13] = test system: Mus musculus; assay: Compound was evaluated for the dose influencing (+/-) the amphetamine induced motility in mice, administered intraperitoneally (ip); type: functional

SMILES | EDmin [1] [mg/kg] | LD50 [2] [mg/kg] | EDmin [3] [mg/kg] | EDmin [4] [mg/kg] | EDmin [5] [mg/kg] | ED50 [6] [mg/kg] | EDmin [7] [mg/kg] | ED50 [8] [mg/kg] | ED50 [9] [mg/kg] | ED50 [10] [mg/kg] | ED50 [11] [mg/kg] | EDmin [12] [mg/kg] | EDmin [13] [mg/kg]
CCCCNCC(=O)Nc1cccc2c1CN(C)CC2c1ccc(Cl)cc1 (stereo unspecified) | 0.5 | 320 | >20 | 32.8 | 5 | 13.5 | >20 | 3.9 |  |  |  |  | 
CN1Cc2c(NC(=O)CCl)cccc2C(c2ccccc2)C1 (stereo unspecified) | 1 | 94 | 10 | 8 | >30 |  | 20 |  | 10 | 10 | 3 |  | 
CCCCNC(=O)Nc1cccc2c1CN(C)CC2c1ccccc1 (stereo unspecified) | 2 | 430 | 80 | > 83 | >40 | ~40 | 80 | 23 |  |  |  |  | 
CCCCOC(=O)Nc1cccc2c1CN(C)CC2c1ccccc1 (stereo unspecified) | 2 | 180 | >5 | 20.5 | 20 | 4 | 5 | 2.6 |  |  |  |  | 
CC(C)NCCC(=O)Nc1cccc2c1CN(C)CC2c1ccccc1 (stereo unspecified) | 2 | 900 | 160 | > 83 | 200 | 150 | 160 | ~125 |  |  |  |  | 
CCCCNCC(=O)Nc1cccc2c1CN(C)CC2c1ccc(C)cc1 (stereo unspecified) | 1 | 320 | >10 | 52.4 | 10 | 34 | 5 | ~2.5 |  |  |  |  | 
CN1Cc2c(NC(=O)OCc3ccccc3)cccc2C(c2ccccc2)C1 (stereo unspecified) | >5 | > 1000 | 100 | 12 | 20 | ~15 | 100 | 16 |  |  |  |  | 
CN1Cc2c(N)cccc2C(c2ccccc2)C1 (stereo unspecified) [NOMIFENSINE] |  | 336 | >5 |  |  |  | 10 |  |  |  |  | 0.5 | 
CCCCNCC(=O)Nc1cccc2c1CN(C)CC2c1ccccc1 (stereo unspecified) | 2 | 240 | >30 | 32.8 | >40 | 32 | 15 |  |  |  |  |  | 
CN1Cc2c(NC(=O)OCCCl)cccc2C(c2ccccc2)C1 (stereo unspecified) | 2 | 160 | 5 | > 20.5 | 20 |  | >20 |  | 9 | 11 | 2.5 |  | 
CC(C)c1ccc(C2CN(C)Cc3c(N)cccc32)cc1 (stereo unspecified) | 2 | 1100 | 80 |  | 50 | > 80 | 80 | 68 |  |  |  |  | 
CCNCC(=O)Nc1cccc2c1CN(C)CC2c1ccc(C)cc1 (stereo unspecified) | 1.5 | 320 | >10 | > 83 | 20 | ~45 | 10 | 5.6 |  |  |  |  | 
CN1Cc2c(N)cccc2C(c2ccc(Cl)cc2)C1 (stereo unspecified) |  | 240 | 5 |  | 2 | 1.6 | 10 | 1.1 |  |  |  |  | 
CN1Cc2c(NC(=O)CCCl)cccc2C(c2ccccc2)C1 (stereo unspecified) | 1 | 89 | >15 | 20.5 | >30 |  | >30 |  | > 30 | 19 | 8.8 |  | 
CCCCNCCC(=O)Nc1cccc2c1CN(C)CC2c1ccccc1 (stereo unspecified) | >5 | 292 | >80 | > 83 | >40 | ~46 | >80 | 74 |  |  |  |  | 
CCCCNC(=O)Nc1cccc2c1CN(C)CC2c1ccc(Cl)cc1 (stereo unspecified) | 3 | > 1000 | >30 | 134 | >100 | 44 | 15 | 15 |  |  |  |  | 

SMILES | EDmin [1] [mg/kg] | LD50 [2] [mg/kg] | EDmin [3] [mg/kg] | EDmin [4] [mg/kg] | EDmin [5] [mg/kg] | ED50 [6] [mg/kg] | EDmin [7] [mg/kg] | ED50 [8] [mg/kg] | ED50 [9] [mg/kg] | ED50 [10] [mg/kg] | ED50 [11] [mg/kg] | EDmin [12] [mg/kg] | EDmin [13] [mg/kg]
CN1Cc2c(NC(=O)CN3CCOCC3)cccc2C(c2ccccc2)C1 (stereo unspecified) | 3 | 295 | 60 | 83 | 20 | 39 | 60 |  |  |  |  |  | 
CN1Cc2c(NC(=O)CN3CCCC3)cccc2C(c2ccccc2)C1 (stereo unspecified) | 3 | 380 | >120 | 52.4 | 50 | 39 | 120 | ~25 |  |  |  |  | 
CCOC(=O)Nc1cccc2c1CN(C)CC2c1ccccc1 (stereo unspecified) |  | 71 | 4 | > 12.8 | 2 | 3.2 | >8 | ~4 |  |  |  |  | 
CCNCCC(=O)Nc1cccc2c1CN(C)CC2c1ccccc1 (stereo unspecified) | 4 | 720 | >160 | 134 | 200 | > 200 | 160 | > 160 |  |  |  |  | 
CC(C)NCC(=O)Nc1cccc2c1CN(C)CC2c1ccccc1 (stereo unspecified) | 1 | 300 | >30 | > 52.4 | 20 | 14 | 30 |  |  |  |  |  | 
CCNCC(=O)Nc1cccc2c1CN(C)CC2c1ccc(Cl)cc1 (stereo unspecified) | 0.5 | 325 | >20 | 32.8 | 5 | 24 | 20 | 6.4 |  |  |  |  | 
Cc1ccc(C2CN(C)Cc3c(N)cccc32)cc1 (stereo unspecified) | 0.2 | 800 |  |  | 2 | 1.6 | 15 | ~1.2 |  |  |  |  | 10
CN1Cc2c(N)cccc2C(c2ccc(F)cc2)C1 (stereo unspecified) | 0.2 | 222 | 10 |  | 2 | ~3.6 | 5 | 0.25 |  |  |  |  | 
CCNC(=O)Nc1cccc2c1CN(C)CC2c1ccccc1 (stereo unspecified) | 6 | 290 | 40 | > 83 | 40 | 80 | 80 | 54 |  |  |  |  | 
CCOC(=O)Nc1cccc2c1CN(C)CC2c1ccc(F)cc1 (stereo unspecified) | 2 | 255 | 5 | 8 | 10 | 3.5 | 20 | 3.3 |  |  |  |  | 
CCNCC(=O)Nc1cccc2c1CN(C)CC2c1ccccc1 (stereo unspecified) | 2 | 320 | >30 | 52.4 | 60 | 47 | >60 |  |  |  |  |  | 
CN1Cc2c(NC(=O)CN3CCCCC3)cccc2C(c2ccccc2)C1 (stereo unspecified) | 3.5 | 520 | >60 | > 83 | 20 | ~65 | >100 |  |  |  |  |  | 
CCOC(=O)Nc1cccc2c1CN(C)CC2c1ccc(Cl)cc1 (stereo unspecified) | 0.5 | 830 | 20 | 5.2 | 10 | 4.8 | 3 | 0.6 |  |  |  |  | 
CCCNC(=O)Nc1cccc2c1CN(C)CC2c1ccccc1 (stereo unspecified) | 10 | 455 | 80 | > 83 | >60 | > 80 | >80 | > 80 |  |  |  |  | 
CCCCNC(=O)Nc1cccc2c1CN(C)CC2c1ccc(C)cc1 (stereo unspecified) | >5 | > 1200 | 20 | 83 | 20 | 40 | 20 | ~15 |  |  |  |  | 
